# Reference: ChEMBL document CHEMBL1155292, “Synthesis, analgesic and anti-inflammatory activities evaluation of some bi-, tri- and tetracyclic condensed pyrimidines” (Eur J Med Chem, 2009)
# What was measured:
# Rattus norvegicus [1] = assay: Antiinflammatory activity in albino rat assessed as inhibition of carrageenan-induced paw edema at 0.029 mmol/kg, po after 2 hrs relative to control; type: functional
# Method in brief: (§1)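 Adult albino rats of either sex, 120–150 g, six per group. Compounds at 0.029 mmol/kg suspended in saline with a few drops of Tween 80 and given by oral stomach tube. After 1 h, 0.1 ml of freshly prepared 1% carrageenan in saline injected subplantar into the right hind paw. Paw thickness measured at 1–4 h; % edema inhibition versus control; mean ± SEM; ANOVA.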
# Rattus norvegicus [2] = assay: Antiinflammatory activity in albino rat assessed as inhibition of carrageenan-induced paw edema at 0.029 mmol/kg, po after 3 hrs relative to control; type: functional; method in brief: as §1
# Rattus norvegicus [3] = assay: Antiinflammatory activity in albino rat assessed as inhibition of carrageenan-induced paw edema at 0.029 mmol/kg, po after 4 hrs relative to control; type: functional; method in brief: as §1
# Rattus norvegicus [4] = assay: Antiinflammatory activity in albino rat assessed as inhibition of carrageenan-induced paw edema at 0.029 mmol/kg, po after 4 hrs relative to indomethacin; type: functional
# Method in brief: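 Rat carrageenan paw edema: oral 0.029 mmol/kg in saline/Tween 80, 1 h before subplantar 0.1 ml 1% carrageenan into the right hind paw; six rats per group. Potency is % inhibition of the test compound divided by % inhibition of indomethacin at 4 h.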
# Mus musculus [5] = assay: Analgesic activity in albino mouse assessed as decrease in acetic acid-induced writhing at 11.32 mg/kg, po administered 1 hr prior to acetic acid challenge relative to control; type: functional
# Method in brief: (§2)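 Albino mice of either sex, 18–22 g, six per group. Test agents suspended in saline with a few drops of Tween 80 and given by oral stomach tube; controls handled identically without drug. After 1 h, 0.3 ml of 1% acetic acid ip. Writhing contractions counted for 30 min, starting 5 min after injection. % protection versus control mean; mean ± SEM; one-way ANOVA with post hoc test.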
# Rattus norvegicus [6] = assay: Antiinflammatory activity in albino rat assessed as inhibition of carrageenan-induced paw edema at 0.029 mmol/kg, po after 1 hr relative to control; type: functional; method in brief: as §1
# Rattus norvegicus [7] = assay: Antiinflammatory activity in albino rat assessed as inhibition of carrageenan-induced paw edema at 10 mg/kg, po; type: functional
# Method in brief: (§3)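 Rat carrageenan paw edema with oral dosing at 10, 15, 20 and 25 mg/kg, suspended in saline with Tween 80, 1 h before subplantar 0.1 ml 1% carrageenan into the right hind paw. % edema inhibition versus control at each dose; IC50 (mg/kg) derived from these four doses.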
# Rattus norvegicus [8] = assay: Antiinflammatory activity in albino rat assessed as inhibition of carrageenan-induced paw edema at 15 mg/kg, po; type: functional; method in brief: as §3
# Rattus norvegicus [9] = assay: Antiinflammatory activity in albino rat assessed as inhibition of carrageenan-induced paw edema at 20 mg/kg, po; type: functional; method in brief: as §3
# Rattus norvegicus [10] = assay: Antiinflammatory activity in albino rat assessed as inhibition of carrageenan-induced paw edema at 25 mg/kg, po; type: functional; method in brief: as §3
# Rattus norvegicus [11] = assay: Antiinflammatory activity in po dosed albino rat assessed as inhibition of carrageenan-induced paw edema; type: functional, organism-based
# Method in brief: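 Adult albino rats of either sex, 120–150 g, groups of 6. Compound suspended in saline with a few drops of tween 80, given by oral stomach tube 1 h before subplantar injection of freshly prepared 1% carrageenan (0.1 ml) in saline into right hind paw. Paw thickness read at 1–4 h; % edema inhibition versus carrageenan control; mean ± SEM, one-way ANOVA with post hoc test.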
# Rattus norvegicus [12] = assay: Gastrointestinal toxicity in albino rat assessed as ulcerogenic index at 0.029 mmol/kg, po after 5 hrs; type: organism-based; conditions: in vivo
# Method in brief: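 Adult albino rats of either sex (120–150 g), 6 per group, got the test compounds orally by stomach tube as a suspension in saline with a few drops of tween 80. They were the same rats used in the carrageenan paw-edema test. Stomachs were then opened along the great curvature and examined for lesions or bleeding. Ulceration was recorded as the number of rats with ulcers out of 6.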
# Mus musculus [13] = assay: Analgesic activity in albino mouse assessed as decrease in acetic acid-induced writhing at 11.52 mg/kg, po administered 1 hr prior to acetic acid challenge relative to control; type: functional; method in brief: as §2
# Mus musculus [14] = assay: Analgesic activity in albino mouse assessed as decrease in acetic acid-induced writhing at 12.04 mg/kg, po administered 1 hr prior to acetic acid challenge relative to control; type: functional; method in brief: as §2
# Mus musculus [15] = assay: Analgesic activity in albino mouse assessed as decrease in acetic acid-induced writhing at 14.37 mg/kg, po administered 1 hr prior to acetic acid challenge relative to control; type: functional; method in brief: as §2
# Mus musculus [16] = assay: Analgesic activity in albino mouse assessed as decrease in acetic acid-induced writhing at 0.4 mg/kg, po administered 1 hr prior to acetic acid challenge; type: functional; method in brief: as §2
# Mus musculus [17] = assay: Analgesic activity in albino mouse assessed as decrease in acetic acid-induced writhing at 10.86 mg/kg, po administered 1 hr prior to acetic acid challenge relative to control; type: functional; method in brief: as §2
# Mus musculus [18] = assay: Analgesic activity in albino mouse assessed as decrease in acetic acid-induced writhing at 0.8 mg/kg, po administered 1 hr prior to acetic acid challenge; type: functional; method in brief: as §2
# Mus musculus [19] = assay: Analgesic activity in albino mouse assessed as decrease in acetic acid-induced writhing at 1 mg/kg, po administered 1 hr prior to acetic acid challenge; type: functional; method in brief: as §2
# Mus musculus [20] = assay: Analgesic activity in albino mouse assessed as decrease in acetic acid-induced writhing at 2 mg/kg, po administered 1 hr prior to acetic acid challenge; type: functional; method in brief: as §2
# Mus musculus [21] = assay: Analgesic activity in albino mouse assessed as decrease in acetic acid-induced writhing at 4 mg/kg, po administered 1 hr prior to acetic acid challenge; type: functional; method in brief: as §2
# Mus musculus [22] = assay: Analgesic activity in albino mouse assessed as decrease in acetic acid-induced writhing at 8 mg/kg, po administered 1 hr prior to acetic acid challenge; type: functional; method in brief: as §2
# Mus musculus [23] = assay: Analgesic activity in po dosed albino mouse assessed as decrease in acetic acid-induced writhing administered 1 hr prior to acetic acid challenge; type: functional, organism-based; method in brief: as §2
# Mus musculus [24] = assay: Analgesic activity in albino mouse assessed as decrease in acetic acid-induced writhing at 10.39 mg/kg, po administered 1 hr prior to acetic acid challenge relative to control; type: functional; method in brief: as §2
# Mus musculus [25] = assay: Analgesic activity in albino mouse assessed as decrease in acetic acid-induced writhing at 12.4 mg/kg, po administered 1 hr prior to acetic acid challenge relative to control; type: functional; method in brief: as §2
# Mus musculus [26] = assay: Analgesic activity in albino mouse assessed as decrease in acetic acid-induced writhing at 13 mg/kg, po administered 1 hr prior to acetic acid challenge relative to control; type: functional; method in brief: as §2
# Mus musculus [27] = assay: Analgesic activity in albino mouse assessed as decrease in acetic acid-induced writhing at 15.26 mg/kg, po administered 1 hr prior to acetic acid challenge relative to control; type: functional; method in brief: as §2
# Mus musculus [28] = assay: Analgesic activity in albino mouse assessed as decrease in acetic acid-induced writhing at 11.66 mg/kg, po administered 1 hr prior to acetic acid challenge relative to control; type: functional; method in brief: as §2
# Mus musculus [29] = assay: Analgesic activity in albino mouse assessed as decrease in acetic acid-induced writhing at 12.65 mg/kg, po administered 1 hr prior to acetic acid challenge relative to control; type: functional; method in brief: as §2
SMILES,inhibition in vivo at 29 µmol/kg (Rattus norvegicus [1]),inhibition in vivo at 29 µmol/kg (Rattus norvegicus [2]),inhibition in vivo at 29 µmol/kg (Rattus norvegicus [3]),relative potency at 29 µmol/kg (Rattus norvegicus [4]),inhibition in vivo at 29 µmol/kg (Rattus norvegicus [6]),UI (Rattus norvegicus [12]),also measured
COc1ccc(C2NC(=O)C3=C(N2)N(c2ccccc2)C(=O)N2CCCC32)cc1 (configuration not stated),6.64%,13.7%,18.6%,0.68,6.72%,,inhibition in vivo at 11.32 mg/kg (Mus musculus [5]): 84.4%
O=C1CN=C2C3=C(N=C(c4ccccc4)N12)N(c1ccccc1)C(=O)N1CCCC31 (configuration not stated),22.3%,27.4%,29.2%,1.06,14.6%,Non-toxic,inhibition in vivo at 10 mg/kg (Rattus norvegicus [7]): 17%; inhibition in vivo at 15 mg/kg (Rattus norvegicus [8]): 40%; inhibition in vivo at 20 mg/kg (Rattus norvegicus [9]): 61.3%; inhibition in vivo at 25 mg/kg (Rattus norvegicus [10]): 68.4%; IC50 (Rattus norvegicus [11]): 17.62 mg/kg; inhibition in vivo at 11.52 mg/kg (Mus musculus [13]): 78.5%
O=C1N(c2ccccc2)c2nc(-c3ccccc3)nc(N3CCCC3)c2C2CCCN12 (configuration not stated),26.5%,25.2%,15.5%,0.56,7.82%,Non-toxic,inhibition in vivo at 12.04 mg/kg (Mus musculus [14]): 95%
CCOC(=O)c1cnn(-c2nc(-c3ccccc3)nc3c2C2CCCN2C(=O)N3c2ccccc2)c1N (configuration not stated),18.2%,23.7%,11.2%,0.4,6.74%,Non-toxic,inhibition in vivo at 14.37 mg/kg (Mus musculus [15]): 74.8%
CCN1C(=S)N2CCCC2C2=C1NC(c1ccc(OC)c(O)c1)NC2=O (configuration not stated),9.12%,2.89%,3.09%,0.11,22.4%,,inhibition in vivo at 0.4 mg/kg (Mus musculus [16]): 53.6%; inhibition in vivo at 10.86 mg/kg (Mus musculus [17]): 98.7%; inhibition in vivo at 0.8 mg/kg (Mus musculus [18]): 76%; inhibition in vivo at 1 mg/kg (Mus musculus [19]): 86.9%; inhibition in vivo at 2 mg/kg (Mus musculus [20]): 92%; inhibition in vivo at 4 mg/kg (Mus musculus [21]): 95.3%; inhibition in vivo at 8 mg/kg (Mus musculus [22]): 97%; IC50 (Mus musculus [23]): 0.359 mg/kg
CCN1C(=S)N2CCCC2C2=C1NC(c1ccc(OC)cc1)NC2=O (configuration not stated),9.12%,10.8%,14.9%,0.54,10.1%,,inhibition in vivo at 10.39 mg/kg (Mus musculus [24]): 85%
O=C1N(c2ccccc2)c2nc(-c3ccccc3)nc(N3CCOCC3)c2C2CCCN12 (configuration not stated),19%,18.7%,11.2%,0.4,11.2%,Non-toxic,inhibition in vivo at 12.4 mg/kg (Mus musculus [25]): 67%
N#Cc1cnn(-c2nc(-c3ccccc3)nc3c2C2CCCN2C(=O)N3c2ccccc2)c1N (configuration not stated),9.92%,9.37%,6.82%,0.24,12.3%,,inhibition in vivo at 13 mg/kg (Mus musculus [26]): 76.8%
Cc1ccc(S(=O)(=O)NNc2nc(-c3ccccc3)nc3c2C2CCCN2C(=O)N3c2ccccc2)cc1 (configuration not stated),16.6%,23.1%,21.7%,0.79,22.4%,,inhibition in vivo at 15.26 mg/kg (Mus musculus [27]): 76.6%
CCCNc1nc(-c2ccccc2)nc2c1C1CCCN1C(=O)N2c1ccccc1 (configuration not stated),25.6%,30.9%,36.6%,1.34,13.5%,,inhibition in vivo at 10 mg/kg (Rattus norvegicus [7]): 27.6%; inhibition in vivo at 15 mg/kg (Rattus norvegicus [8]): 41.6%; inhibition in vivo at 20 mg/kg (Rattus norvegicus [9]): 63.3%; inhibition in vivo at 25 mg/kg (Rattus norvegicus [10]): 69%; IC50 (Rattus norvegicus [11]): 16.5 mg/kg; inhibition in vivo at 11.66 mg/kg (Mus musculus [28]): 69.6%
Cc1cc(C)n(-c2nc(-c3ccccc3)nc3c2C2CCCN2C(=O)N3c2ccccc2)n1 (configuration not stated),20.7%,20.9%,17.4%,0.63,17.9%,,inhibition in vivo at 12.65 mg/kg (Mus musculus [29]): 76.6%
